In ChEMBL document CHEMBL4715780, “Biological evaluation of tetracationic compounds based on two 1,4-diazabicyclo[2.2.2]octane moieties connected by different linkers” (Bioorg Med Chem, 2016):
Values after ≈ are worked out from the molar mass of the structure shown.

Tests used:
Staphylococcus aureus [1] = test: Antibacterial activity against […] Staphylococcus aureus ATCC 25923 assessed as concentration required to inhibit visible growth by CLSI protocol based serial microdilution method; assay type: functional
Staphylococcus aureus [2] = test: Antibacterial activity against […] Staphylococcus aureus ATCC 25923 assessed as bacterial growth inhibition by CLSI protocol based serial microdilution method; assay type: functional
Enterococcus faecalis [3] = test: Antibacterial activity against Enterococcus faecalis ATCC 51299 assessed as concentration required to inhibit visible growth by CLSI protocol based serial microdilution method; assay type: functional
Enterococcus faecalis [4] = test: Antibacterial activity against Enterococcus faecalis ATCC 51299 assessed as bacterial growth inhibition by CLSI protocol based serial microdilution method; assay type: functional
Pseudomonas aeruginosa [5] = test: Antibacterial activity against Pseudomonas aeruginosa ATCC 9027 assessed as concentration required to inhibit visible growth by CLSI protocol based serial microdilution method; assay type: functional
Pseudomonas aeruginosa [6] = test: Antibacterial activity against Pseudomonas aeruginosa ATCC 9027 assessed as bacterial growth inhibition by CLSI protocol based serial microdilution method; assay type: functional
Escherichia coli [7] = test: Antibacterial activity against Escherichia coli ATCC 25922 assessed as concentration required to inhibit visible growth by CLSI protocol based serial microdilution method; assay type: functional
Escherichia coli [8] = test: Antibacterial activity against Escherichia coli ATCC 25922 assessed as bacterial growth inhibition by CLSI protocol based serial microdilution method; assay type: functional
Salmonella typhimurium [9] = test: Antibacterial activity against Salmonella enterica ATCC 14028 assessed as concentration required to inhibit visible growth by CLSI protocol based serial microdilution method; assay type: functional, Salmonella enterica subsp. enterica serovar Typhimurium
Salmonella typhimurium [10] = test: Antibacterial activity against Salmonella enterica ATCC 14028 assessed as bacterial growth inhibition by CLSI protocol based serial microdilution method; assay type: functional, Salmonella enterica subsp. enterica serovar Typhimurium
Citrobacter freundii [11] = test: Antibacterial activity against Citrobacter freundii ATCC 8090 assessed as concentration required to inhibit visible growth by CLSI protocol based serial microdilution method; assay type: functional
Citrobacter freundii [12] = test: Antibacterial activity against Citrobacter freundii ATCC 8090 assessed as bacterial growth inhibition by CLSI protocol based serial microdilution method; assay type: functional
Proteus vulgaris [13] = test: Antibacterial activity against Proteus vulgaris ATCC 6380 assessed as concentration required to inhibit visible growth by CLSI protocol based serial microdilution method; assay type: functional
Proteus vulgaris [14] = test: Antibacterial activity against Proteus vulgaris ATCC 6380 assessed as bacterial growth inhibition by CLSI protocol based serial microdilution method; assay type: functional
Candida albicans [15] = test: Antifungal activity against Candida albicans CEMTC 34 assessed as concentration required to inhibit visible growth by CLSI protocol based serial microdilution method; assay type: functional
Method in brief: (§1)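 Candida albicans grown in Sabouraud dextrose broth with two-fold serial compound dilutions from water stocks; final inoculum about 5 × 10⁵ CFU/mL. Incubated at 37 °C with orbital shaking (580 rpm). MIC is the lowest concentration preventing growth, by absorbance at 595 nm. MFC is the lowest concentration with no visible growth. Duplicates in two separate experiments.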

Candida albicans [16] = test: Antifungal activity against Candida albicans CEMTC 34 assessed as fungal growth inhibition by CLSI protocol based serial microdilution method; assay type: functional; method in brief: as §1
Influenza A virus = test: Antiviral activity against Influenza A virus (A/Puerto Rico/8/34 (H1N1) infected in MDCK cells assessed as decrease in viral titer preincubated for 1 hr followed by viral infection and cultivated for 48 hrs followed by supernatant transferred to chicken erythrocyte for 1 hr followed by measuring ability to cause positive hemagglutination; assay type: functional, organism-based; conditions: A/Puerto Rico/8/1934(H1N1)
Method in brief: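 MDCK monolayers in MEM were pre-incubated with compound for 1 h at 37 °C, then infected with 10-fold virus dilutions (10⁻¹–10⁻⁶) and held 48 h at 37 °C, 5% CO₂. Supernatant was mixed with an equal volume of 1% chicken erythrocytes, 60 min at room temperature. Titre was taken from the highest dilution giving full agglutination (log₁₀ EID₅₀). Triplicate per concentration.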

[17] = Cytotoxicity against MDCK cells assessed as cell death incubated for 48 hrs by MTT assay; assay type: cell-based, Canis lupus familiaris; conditions: dog
[18] = Selectivity index, ratio of CC50 for MDCK cells to EC50 for Influenza A virus (A/Puerto Rico/8/34 (H1N1)) infected in MDCK cells; assay type: toxicity, cell-based; conditions: dog, read-out: Ratio CC50/EC50
Method in brief: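 Ratio of CC₅₀ to EC₅₀, both in MDCK cells, with cytotoxicity run in parallel with the antiviral assay. EC₅₀ is the concentration halving virus production (0.3 log₁₀ EID₅₀ titre drop). It was obtained after 1 h compound pre-incubation, infection, 48 h at 37 °C, and hemagglutination read-out with 1% chicken erythrocytes.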

[19] = Cytotoxicity against human MCF7 cells assessed as reduction in cell viability measured after 24 hrs by MTT assay; assay type: cell-based
Method in brief: (§2)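 HEK293T or MCF-7 cells in IMDM with 10% FBS, seeded at 20,000 per well and grown overnight. Compounds at […] in fresh medium for 24 h at 37 °C, 5% CO₂. MTT then added for 4 h, precipitate dissolved overnight in SDS-HCl, absorbance read at 570 nm. Viability expressed relative to untreated cells, giving CC₅₀. Duplicate wells, at least two independent repeats.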

[20] = Cytotoxicity against HEK293T cells assessed as reduction in cell viability measured after 24 hrs by MTT assay; assay type: cell-based, HEK-293T; conditions: human; method in brief: as §2
[21] = Selectivity index, ratio of CC50 for HEK293T cells assessed as reduction in cell viability measured after 24 hrs by MTT assay to MIC for Candida albicans CEMTC 34 assessed as bacterial growth inhibition by CLSI protocol based serial microdilution method; assay type: toxicity; conditions: human, read-out: Selectivity Index
Method in brief: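 SI = CC₅₀ (HEK293T) / MIC. HEK293T cells were seeded at 20,000/well overnight, then exposed to 10–250 µg/mL in IMDM with 10% FBS for 24 h. MTT was added for 4 h, solubilised with SDS-HCl, and read at 570 nm; duplicates, ≥2 independent runs. MIC came from two-fold dilutions in Sabouraud dextrose broth at ~5 × 10⁵ CFU/mL, 37 °C with shaking, read at 595 nm, in duplicate.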

Structure (SMILES)	MBC (Staphylococcus aureus [1]) [µg/mL]	MIC (Staphylococcus aureus [2]) [µg/mL]	MBC (Enterococcus faecalis [3]) [µg/mL]	MIC (Enterococcus faecalis [4]) [µg/mL]	MBC (Pseudomonas aeruginosa [5]) [µg/mL]	MIC (Pseudomonas aeruginosa [6]) [µg/mL]	MBC (Escherichia coli [7]) [µg/mL]	MIC (Escherichia coli [8]) [µg/mL]	MBC (Salmonella typhimurium [9]) [µg/mL]	MIC (Salmonella typhimurium [10]) [µg/mL]	MBC (Citrobacter freundii [11]) [µg/mL]	MIC (Citrobacter freundii [12]) [µg/mL]	MBC (Proteus vulgaris [13]) [µg/mL]	MIC (Proteus vulgaris [14]) [µg/mL]	MFC (Candida albicans [15]) [µg/mL]	MIC (Candida albicans [16]) [µg/mL]	EC50 (Influenza A virus) [µg/mL]	CC50 at 48 h [17] [µg/mL]	selectivity ratio [18]	further results
C#CCOCCCCCN(CC[N+]12CC[N+](CCCCCCCCCCCC)(CC1)CC2)CC[N+]12CC[N+](CCCCCCCCCCCC)(CC1)CC2.[Cl-].[Cl-].[Cl-].[Cl-]	3.1	1.6	3.1	1.6	12.5	6.3	3.1	3.1	3.1	3.1	3.1	3.1	> 100	100	25	25	10	14.9	1	
O=C(O)c1cn(C2CC2)c2cc(N3CCNCC3)c(F)cc2c1=O [CIPROFLOXACIN]																				CC50 at 24 h [19]: 60 µg/mL (≈ 181 µM); CC50 at 24 h [20]: > 60 µg/mL
CCOC(=O)C1=C[C@@H](OC(CC)CC)[C@H](NC(C)=O)[C@@H](N)C1 [OSELTAMIVIR]																	0.3 (≈ 0.96 µM)	300 (≈ 960 µM)	1000	
CCCCCCCCCCCC[N+]12CC[N+](Cc3cccc(-c4ccccc4C[N+]45CC[N+](CCCCCCCCCCCC)(CC4)CC5)c3)(CC1)CC2	1.2	0.6	1.6	0.8	6.3	3.1	3.1	1.6	3.1	1.6	1.6	1.6	100	50	6.3	1.6				
CCCCCCCCCCCC[N+]12CC[N+](Cc3nnn(CCCCCN=[N+]=[N-])c3C[N+]34CC[N+](CCCCCCCCCCCC)(CC3)CC4)(CC1)CC2.[Cl-].[Cl-].[Cl-].[Cl-]	3.1	1.6	1.6	1.6	6.3	3.1	3.1	1.6	3.1	1.6	3.1	1.6	> 100	50	12.5	12.5	4.2	12.9	3	
CCCCCCCCCCCC[N+]12CC[N+](CCNCC[N+]34CC[N+](CCCCCCCCCCCC)(CC3)CC4)(CC1)CC2.[Cl-].[Cl-].[Cl-].[Cl-]	12	0.6	1.6	0.8	6.3	1.6	3.1	16	3.1	1.6	3.1	3.1	50	50	12.5	12.5	2.2	7.7	4	
CCCCCCCCCCCC[N+]12CC[N+](CCCCCCCC[N+]34CC[N+](CCCCCCCCCCCC)(CC3)CC4)(CC1)CC2	1.6	0.6	1.6	1.6	6.3	3.1	3.1	1.6	6.3	3.1	6.3	3.1	> 100	100	12.5	6.3	2.2	4.5	2	
CCCCCCCCCCCC[N+]12CC[N+](Cc3nnn(CCCCC(=O)OC)c3C[N+]34CC[N+](CCCCCCCCCCCC)(CC3)CC4)(CC1)CC2.[Cl-].[Cl-].[Cl-].[Cl-]	3.1	1.6	3.1	1.6	12.5	6.3	3.1	3.1	3.1	3.1	3.1	1.6	> 100	100	12.5	6.3	> 11	20.6	< 2	
Clc1ccccc1C(c1ccccc1)(c1ccccc1)n1ccnc1 [CLOTRIMAZOLE]															400 (≈ 1160 µM)	400 (≈ 1160 µM)				CC50 at 24 h [19]: 5 µg/mL (≈ 14.5 µM); CC50 at 24 h [20]: 7 µg/mL (≈ 20.3 µM); selectivity ratio at 24 h [21]: < 1
